The values that follow come from ChEMBL document CHEMBL2311453, “Tetrahydropyrroloquinolinone type dual inhibitors of aromatase/aldosterone synthase as a novel strategy for breast cancer patients with elevated cardiovascular risks” (J Med Chem, 2013).

One may read the IC50 as the concentration needed to halve the response being measured. In general, inhibition refers to the change of the read-out against control, counted positive when it falls. Read a high inhibition as strong suppression.

A value given as a limit tells only on which side of the number the result lay.

Data set [1] deals with T1, Cytochrome P450 11B2, mitochondrial (Homo sapiens, UniProt P19099).
T1 sequence (P19099 whole entry): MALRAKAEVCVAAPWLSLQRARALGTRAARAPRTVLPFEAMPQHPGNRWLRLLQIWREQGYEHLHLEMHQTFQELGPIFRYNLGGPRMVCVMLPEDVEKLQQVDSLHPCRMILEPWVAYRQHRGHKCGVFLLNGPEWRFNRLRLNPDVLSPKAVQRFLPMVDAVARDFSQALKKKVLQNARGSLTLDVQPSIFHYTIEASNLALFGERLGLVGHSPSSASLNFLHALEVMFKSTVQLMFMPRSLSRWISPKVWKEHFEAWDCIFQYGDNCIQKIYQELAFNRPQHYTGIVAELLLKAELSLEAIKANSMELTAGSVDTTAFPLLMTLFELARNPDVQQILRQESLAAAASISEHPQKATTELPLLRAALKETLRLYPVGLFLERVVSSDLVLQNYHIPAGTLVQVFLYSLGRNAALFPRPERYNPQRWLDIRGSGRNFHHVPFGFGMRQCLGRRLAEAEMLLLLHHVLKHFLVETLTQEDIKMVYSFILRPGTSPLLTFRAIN
The experiment in a line: (§1) Inhibition of human CYP11B2 expressed in hamster V79MZh cells using [1,2-3H]-11-deoxy-corticosterone as substrate. The class given is cell-based. The gist of the method: (§2)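 V79MZh hamster fibroblasts stably expressing human CYP11B1 or CYP11B2, incubated with [1,2-³H]-11-deoxycorticosterone (100 nM) and inhibitor at varying concentrations. IC50 taken as mean of at least three experiments (relative SD under 25%).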

In data set [2] the test system is V79MZh. The experiment in a line: Selectivity factor, ratio of IC50 for human CYP11B1 to IC50 for human CYP11B2 expressed in hamster V79MZh cells. The class given is cell-based. An outline of the steps:
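SF calculated as IC50(CYP11B1)/IC50(CYP11B2). Both IC50s come from V79MZh hamster fibroblasts expressing the human enzyme, with [1,2-³H]-11-deoxycorticosterone at 100 nM as substrate.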

Data set [3] deals with T2, CYP19 (aromatase) (Homo sapiens, UniProt P11511).
T2 sequence (P11511 whole entry): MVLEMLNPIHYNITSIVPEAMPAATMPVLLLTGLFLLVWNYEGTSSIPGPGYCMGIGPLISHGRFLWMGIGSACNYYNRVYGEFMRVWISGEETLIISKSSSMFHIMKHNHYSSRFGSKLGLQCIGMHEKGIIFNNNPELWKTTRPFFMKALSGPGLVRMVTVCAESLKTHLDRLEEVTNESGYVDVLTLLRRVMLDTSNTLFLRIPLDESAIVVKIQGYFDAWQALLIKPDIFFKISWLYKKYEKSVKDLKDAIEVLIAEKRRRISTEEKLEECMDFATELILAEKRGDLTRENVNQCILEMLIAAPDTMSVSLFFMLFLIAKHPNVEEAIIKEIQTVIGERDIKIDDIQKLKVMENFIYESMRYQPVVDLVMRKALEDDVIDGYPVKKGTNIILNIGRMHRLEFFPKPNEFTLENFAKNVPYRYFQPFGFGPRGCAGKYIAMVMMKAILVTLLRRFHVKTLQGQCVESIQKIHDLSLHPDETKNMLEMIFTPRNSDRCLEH
The experiment in a line: Inhibition of human CYP19 using [1beta-3H]androstenedione as substrate at 500 nM by 3H2O method. To be noted: probe [1beta-3H]androstenedione. An outline of the steps:
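Human placental microsomes as CYP19 source. [1β-³H]androstenedione substrate at 500 nM, activity read by ³H₂O release. IC50 is the mean of at least three experiments (relative SD under 25%).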

Data set [4] has as its target T3, Cytochrome P450 11B1, mitochondrial (Homo sapiens, UniProt P15538).
T3 sequence (P15538 whole entry): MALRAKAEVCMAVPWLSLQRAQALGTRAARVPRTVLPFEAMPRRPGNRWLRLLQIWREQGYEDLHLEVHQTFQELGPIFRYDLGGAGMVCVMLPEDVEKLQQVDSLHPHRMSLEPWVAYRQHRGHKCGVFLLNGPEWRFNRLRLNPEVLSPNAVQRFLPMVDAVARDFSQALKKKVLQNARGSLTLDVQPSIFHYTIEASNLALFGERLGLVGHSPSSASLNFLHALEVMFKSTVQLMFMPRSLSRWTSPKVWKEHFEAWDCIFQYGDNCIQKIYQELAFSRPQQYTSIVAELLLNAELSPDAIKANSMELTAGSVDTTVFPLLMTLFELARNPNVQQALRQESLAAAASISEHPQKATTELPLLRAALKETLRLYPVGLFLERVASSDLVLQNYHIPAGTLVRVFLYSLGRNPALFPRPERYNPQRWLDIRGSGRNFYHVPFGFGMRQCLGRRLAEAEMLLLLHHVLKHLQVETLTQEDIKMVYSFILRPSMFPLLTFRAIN
In words: (§3) Inhibition of human CYP11B1 expressed in hamster V79MZh cells using [1,2-3H]-11-deoxy-corticosterone as substrate. The class given is cell-based. The gist of the method: as §2

Data set [5] concerns the target T4, CYP11B2 (Homo sapiens, UniProt P19099).
T4 sequence (P19099 whole entry): T1 sequence (P19099 whole entry)
The description is as §1. The class given is cell-based. To be noted: human, hamster V79MZh cells expressing human CYP11B2, probe [1,2-3H]-11-deoxy-corticosterone. An outline of the steps: as §2

Data set [6] deals with T5, CYP17 (Homo sapiens, UniProt P05093).
T5 sequence (P05093 whole entry): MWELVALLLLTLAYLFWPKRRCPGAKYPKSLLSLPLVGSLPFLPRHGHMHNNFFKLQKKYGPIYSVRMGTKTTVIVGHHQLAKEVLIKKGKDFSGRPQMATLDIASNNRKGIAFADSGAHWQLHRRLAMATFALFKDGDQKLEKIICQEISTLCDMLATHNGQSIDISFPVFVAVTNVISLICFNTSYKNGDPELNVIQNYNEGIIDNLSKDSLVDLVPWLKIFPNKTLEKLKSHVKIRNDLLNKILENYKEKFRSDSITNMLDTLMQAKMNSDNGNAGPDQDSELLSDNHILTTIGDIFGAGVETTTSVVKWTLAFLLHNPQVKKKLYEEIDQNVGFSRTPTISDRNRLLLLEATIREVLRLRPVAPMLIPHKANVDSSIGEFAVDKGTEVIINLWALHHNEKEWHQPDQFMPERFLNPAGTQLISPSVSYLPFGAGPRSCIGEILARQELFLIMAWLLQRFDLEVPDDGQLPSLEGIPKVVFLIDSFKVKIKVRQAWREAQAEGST
The experiment in a line: Inhibition of human CYP17 expressed in Escherichia coli using progesterone as substrate at 2 uM. Particulars: probe progesterone. An outline of the steps:
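Enzyme source was the 90000g sediment of E. coli coexpressing human CYP17 and cytochrome P450 reductase. Progesterone substrate at 25 μM, NADPH cofactor, inhibitor at 2 μM. Percent inhibition is the mean of at least two experiments (SD under 10%).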

Data set [7] concerns the target T6, CYP11B1 (Homo sapiens, UniProt P15538).
T6 sequence (P15538 whole entry): T3 sequence (P15538 whole entry)
The description is as §3. The class given is cell-based. Particulars: human, hamster V79MZh cells expressing human CYP11B1, probe [1,2-3H]-11-deoxy-corticosterone. The gist of the method:
as §2

For data set [8], the target named is T7, Aromatase (Homo sapiens, UniProt P11511).
T7 sequence (P11511 whole entry): T2 sequence (P11511 whole entry)
In words: Inhibition of human CYP19 using [1beta-3H]androstenedione as substrate by 3H2O method.

Regarding `O=C1CCc2cc(-c3cccnc3)cc3c2N1CC3`, the IC50 in data set [1] is 1.1 nM; in data set [4] it was 715 nM. In addition, in data set [2], the Ratio IC50 came to 650. For the same compound, the inhibition at 500 nM in data set [3] amounted to 18%.
As for `O=C1CCc2cc(C(C3CC3)n3ccnc3)cc3c2N1CC3` (stereo not drawn), the 50% inhibitory concentration (IC50) worked out at 24 nM in data set [5] and 2.2 nM in data set [7]. Besides, the Ratio IC50 in data set [2] amounted to 0.1. The same compound showed an inhibition at 2 µM in data set [6] of 41%.
On to `O=C1CCc2cc(C(O)c3ccncc3)cc3c2N1CC3` (stereo not drawn), for which the half-maximal inhibitory concentration (IC50) in data set [1] is 563 nM; in data set [8], above 5000 nM; in data set [4], 347 nM. Also, in data set [2], the Ratio IC50 is 0.6. In data set [6], this compound gave an inhibition at 2 µM below 3%.
With `O=C1CCc2cc(C(c3ccncc3)c3ccc(F)cc3)cc3c2N1CC3` (stereo not drawn), the IC50 in data set [1] turned out to be 56 nM; in data set [8] it was 116 nM; in data set [4], 88 nM. Also, the Ratio IC50 in data set [2] came out at 1.6. In data set [6], at 2 µM the inhibition was 55%.
As to `C=C(c1ccncc1)c1cc2c3c(c1)CCN3C(=O)CC2`, the IC50 in data set [1] was 96 nM; in data set [8], 565 nM; in data set [4] it was 1230 nM. Besides, in data set [2], the Ratio IC50 came out at 13. Also, at 2 µM the inhibition in data set [6] was 17%.
Regarding `O=C1CCc2cc(C(c3ccncc3)c3ccc(Cl)cc3)cc3c2N1CC3` (stereo not drawn), the IC50 in data set [1] is 32 nM; in data set [8], 55 nM; in data set [4], 92 nM. Also, in data set [2], the Ratio IC50 stood at 2.9. For the same compound, testing at 2 µM in data set [6] gave an inhibition of 60%.
With `COc1ccccc1C(c1ccncc1)c1cc2c3c(c1)CCN3C(=O)CC2` (stereo not drawn), the IC50 in data set [1] stood at 128 nM; in data set [8] it was 81 nM; in data set [4] it was 276 nM. Moreover, the Ratio IC50 in data set [2] was 2.2. Further, the inhibition at 2 µM in data set [6] amounted to 33%.
